Laboratory results from PubChem BioAssay.
Inconclusive results are not listed.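 How the source made its calls, unless noted: active means growth inhibition above 25% in both replicates, a cutoff set 3 SD above the mean; inconclusive means above 25% in only one replicate; inactive means the rest.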

Key:
[1] = S. cerevisiae growth inhibition in permissive medium (OD615), pilot counter-assay for S. cerevisiae lifespan shortening project, permissive growth control (AID 705); settings: OD615, 24 h, at 10 µM, active compounds read high
In short: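 Test system: Saccharomyces cerevisiae strain carrying genetically modified DeaD replicative-lifespan system; buffer or medium: SC raffinose/galactose permissive medium; dosing: one dose 10 µM, DMSO 0.25% final; times: 24 h exposure, 30 °C; measured by: OD at 615 nm; read-out basis: growth inhibition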

[2] = S. cerevisiae growth inhibition in restrictive medium, OD615, pilot screen, restrictive growth control, yeast lifespan reduction project (AID 706;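 active means growth inhibition above a set limit, 3 SD over mean compound inhibition, in both replicates, cut at about 43% in these data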;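 further: modified DeaD lifespan yeast strain shifted to restrictive glucose medium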); settings: OD615, 48 h, at 10 µM, active compounds read high
In short: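 material = engineered S. cerevisiae DeaD strain | buffer or medium = glucose-based CSMM-D restrictive medium | dosing = one concentration, 10 µM final, 0.25% DMSO | schedule = 4 h pre-growth plus 48 h compound exposure, 30 °C | detection = OD615 absorbance reading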

[3] = doxorubicin toxicity protection in MRP-1 cells – H69AR cells, CellTiter-Glo, duplicate, MRP-1 activator project, pilot screen (AID 807;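 active means viability increase at or above a cutoff of the median across tested compounds plus 3 SD, cut at about 8.5% in these data, passing the limit was not always enough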;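 further: compound pretreatment 18-22 h then 72 h combined with doxorubicin; 0% = doxorubicin alone and 100% = vehicle without doxorubicin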); settings: H69AR viability with doxorubicin, CellTiter-Glo luminescence; at 10 µM; active compounds read high
[4] = viability of HCT116 without oncogenic beta-catenin – human colon tumor cells, pilot screen (AID 823;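 active means cell viability at or below a set limit in both duplicate runs, the limit being the all-compound median minus 4 SD, cut at about 23% in these data, passing the limit was not always enough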;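 further: 0% = wells killed by 20 µM Hyamine and 100% = untreated DMSO cell wells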); settings: HCT116 beta-catenin knockout viability, CellTiter-Glo, 60 h; at 10 µM; active compounds read low
[5] = viability of PTEN-null HCT116 cells – cell-based, HCT116 clonal line, CellTiter-Glo, pilot screen (AID 824;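 active means viability at or below 27.92% in each of two runs, the all-compound median minus 4 SD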;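 further: 0% = 20 µM Hyamine control and 100% = vehicle cell control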); settings: HCT116 PTEN-deleted viability, 60 h, at 10 µM, active compounds read low
[6] = RAM pathway blockade in budding yeast – dse1pr::URA3 reporter, 5-FOA selection, pilot screen (AID 869;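 active means inhibition over a set limit, the all-compound mean plus 3 SD, in both replicate runs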;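 further: 0% = DMSO wells with no growth and 100% = 10 µM 1-NA-PP1 with full growth; RAM network block rescues cells from 5-FOA so hits raise OD615 growth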); settings: S. cerevisiae dse1pr::URA3 5-FOA growth, OD615, 2 d; at 10 µM; active compounds read high; strain carries analog-sensitive mutant Cbk1 kinase
[7] = RAM signaling pathway blockade in yeast – S. cerevisiae, Pdr1DBD-CYC8 efflux-inhibited sensitized strain, primary screen (AID 1298;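 active means RAM network inhibition above 8.4% in each of two replicates, 3 SD over the compound average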;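 further: 0% = DMSO untreated cells without growth and 100% = 10 µM 1-NA-PP1 full growth; higher means more yeast growth rescued from 5-FOA killing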); settings: S. cerevisiae cbk1-as DSE1-URA3 strain, 5-FOA growth OD615, 2 d; at 50 µM; active compounds read high

CCCC(=O)OCCNC(=O)c1cc2ccccc2oc1=O
inactive: growth inhibition [1] -4.39% | growth inhibition [2] 2.19% | viability increase [3] -0.74% | viability [4] 102% | viability [5] 90.2% | inhibition [6] 0.64% | RAM network inhibition [7] 2.41%

Cn1c(CSc2nc3ccccc3s2)n[nH]c1=S
inactive: growth inhibition [1] -6.41% | growth inhibition [2] 1.9% | viability increase [3] -3.16% | viability [4] 96.9% | viability [5] 94.6% | inhibition [6] 0.23% | RAM network inhibition [7] 0.95%

COC(=O)CSC1=C(C#N)C(c2cccc(OC)c2)CC(=O)N1 (centres undefined)
inactive: growth inhibition [1] -12.2% | growth inhibition [2] -5.83% | viability increase [3] -3.93% | viability [4] 89.1% | viability [5] 90.3% | inhibition [6] 0.41% | RAM network inhibition [7] -1.62%

O=C(NC1CCCc2ccccc21)C1CCC(CNc2c(N3CCOCC3)c(=O)c2=O)CC1 (centres undefined)
inactive: growth inhibition [1] -6.7% | growth inhibition [2] 7.02% | viability increase [3] -0.75% | viability [4] 105% | viability [5] 107% | inhibition [6] 1.08% | RAM network inhibition [7] 1.43%

COC(=O)C(C)Sc1ccc2nnc(-c3cccc(F)c3)n2n1 (centres undefined)
inactive: growth inhibition [1] 8.96% | growth inhibition [2] 14.9% | viability increase [3] -3.98% | viability [4] 94.7% | viability [5] 87.4% | inhibition [6] 2.51% | RAM network inhibition [7] 0.15%

CCCCN1C(=O)/C(=C2\SC(N3CCCCC3)=NC2=O)c2ccccc21
inactive: growth inhibition [1] -4.39% | growth inhibition [2] 14.6% | viability increase [3] -2.31% | viability [4] 48.4% | viability [5] 45.8% | inhibition [6] 1.53% | RAM network inhibition [7] 3.38%

O=C(C1CCN(S(=O)(=O)c2cccc3cccnc23)CC1)N1CCN(Cc2ccccc2)CC1
inactive: growth inhibition [1] 8.83% | growth inhibition [2] 5.8% | viability increase [3] 0.23% | viability [4] 105% | viability [5] 99.5% | inhibition [6] -0.39% | RAM network inhibition [7] 1.71%

CCn1cc(C(=O)N2CCN(Cc3ccc4c(c3)OCO4)CC2)c2cc(OC)c(OC)cc2c1=O
inactive: growth inhibition [1] -9.86% | growth inhibition [2] -27.3% | viability increase [3] -5.64% | viability [4] 96.1% | viability [5] 85.9% | inhibition [6] 0.125% | RAM network inhibition [7] 2.76%

O=C1c2ccccc2C(=O)C1c1ccncc1
inactive: growth inhibition [1] 4.93% | growth inhibition [2] -1.51% | viability increase [3] -1.88% | viability [4] 92.6% | viability [5] 91.3% | inhibition [6] 0.79% | RAM network inhibition [7] -0.62%

O=C(c1cc(-c2ccccc2)nc2ccccc12)N1CCOCC1
inactive: growth inhibition [1] -4.54% | growth inhibition [2] -9.07% | viability increase [3] -3.82% | viability [4] 102% | viability [5] 90.8% | inhibition [6] -0.135% | RAM network inhibition [7] 1.87%

O=C(CSc1nnc(Cc2cc(=O)[nH]c(=O)[nH]2)n1-c1ccc(F)cc1)N1CCCCC1
inactive: growth inhibition [1] -4.41% | growth inhibition [2] 1.35% | viability increase [3] -0.28% | viability [4] 104% | viability [5] 105% | inhibition [6] 0.87% | RAM network inhibition [7] 2.55%

CCc1nccn1S(=O)(=O)c1ccc(OC)c(OC)c1
inactive: growth inhibition [1] -17.4% | growth inhibition [2] -10% | viability increase [3] -0.29% | viability [4] 100% | viability [5] 93.3% | inhibition [6] 1.67% | RAM network inhibition [7] 0.47%

O=C(CC1c2ccccc2Oc2ccccc21)N1CCN(c2ccccn2)CC1
inactive: growth inhibition [1] -16.3% | growth inhibition [2] -10.3% | viability increase [3] -3.24% | viability [4] 71.6% | viability [5] 70.5% | inhibition [6] 1.08% | RAM network inhibition [7] 4.78%

Cc1nnc(SCC(=O)Nc2ccc3c(c2)OCO3)o1
inactive: growth inhibition [1] -0.465% | growth inhibition [2] -12% | viability increase [3] -5.27% | viability [4] 102% | viability [5] 95.1% | inhibition [6] 1.41% | RAM network inhibition [7] 4.08%

O=C(c1ccco1)c1cn[nH]c1-c1ccc(Cl)cc1O
inactive: growth inhibition [1] -6.04% | growth inhibition [2] -8.45% | viability increase [3] -2.19% | viability [4] 95.6% | viability [5] 83.4% | inhibition [6] 1.42% | RAM network inhibition [7] 0.57%

Cc1onc(-c2ccccc2Cl)c1C(=O)Nc1nnc(-c2ccc(F)cc2)s1
inactive: growth inhibition [1] -16.7% | growth inhibition [2] -1.93% | viability increase [3] 2.9% | viability [4] 98.5% | viability [5] 90.5% | inhibition [6] 2.51% | RAM network inhibition [7] 5.79%

CC1=C(C(=O)OC(C)C)C(c2cccs2)n2ncnc2N1 (centres undefined)
inactive: growth inhibition [1] -1.96% | growth inhibition [2] 7.93% | viability increase [3] -1.21% | viability [4] 101% | viability [5] 96.2% | inhibition [6] 0.955% | RAM network inhibition [7] 2.09%
